Source: publication PMC9305210 (British Journal of Clinical Pharmacology, 2022)

Key:
[1] = test system: plasma 24S‐hydroxycholesterol (24HC); assay: Pharmacodynamics: time‐matched percentage change from baseline in plasma 24HC; assay type: in vivo, human
Method in brief: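 Healthy adults (18-55 y, BMI 18-30 kg/m2), 6 active:2 placebo, double-blind; oral solution QD or BID after ≥8 h fast. 24HC by LC-MS/MS, validated 2.00-100 ng/mL. Time-matched % change from baseline; AUEC24/E24 for QD, AUEC12/E12 for BID.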

[2] = Safety and tolerability; assay type: in vivo, human; conditions: for tolerability: 100‐400 mg/day for up to 14 days, healthy subjects
Method in brief: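 Randomized, double-blind, placebo-controlled; cohorts of 8 (6:2) healthy adults given oral solution daily for a planned 14 days after ≥8 h fast, confined on site days −3 to 15 plus 1 follow-up day. Monitoring covered AEs, physical examination, BMI, vital signs, ECG and clinical laboratory tests. Subjects with ≥1 treatment-emergent AE counted across all subjects receiving at least one dose.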

[3] = day 14, 400 mg dose (range 100‐400 mg QD)

O=C(c1cccnc1-c1ccncc1)N1CCC(O)(Cc2ccccc2)CC1 [Soticlestat, soticlestat]
24HC AUECτ, mean (CV%), percentage change from baseline (day −1) ([1]; AUECτ = AUEC12, 300 mg BID, day 1): −6.90 (−75.9) % | 24HC AUECτ, mean (CV%), percentage change from baseline (day −1) ([1]; AUECτ = AUEC24, 100 mg QD, day 1): −8.15 (−45.4) % | 24HC AUECτ, mean (CV%), percentage change from baseline (day −1) ([1]; AUECτ = AUEC24, 100 mg QD, day 14): −46.8 (−9.2) % | 24HC AUECτ, mean (CV%), percentage change from baseline (day −1) ([1]; AUECτ = AUEC24, 300 mg QD, day 1): −12.7 (−36.5) % | 24HC AUECτ, mean (CV%), percentage change from baseline (day −1) ([1]; AUECτ = AUEC24, 300 mg QD, day 14): −61.9 (−17.0) % | 24HC AUECτ, mean (CV%), percentage change from baseline (day −1) ([1]; AUECτ = AUEC24, 400 mg QD, day 1): −11.7 (−34.5) % | 24HC AUECτ, mean (CV%), percentage change from baseline (day −1) ([1]; AUECτ = AUEC24, 400 mg QD, day 14): −62.7 (−7.3) % | 24HC AUECτ, mean (CV%), percentage change from baseline (day −1) ([1]; AUECτ = AUEC24, 600 mg QD, day 1): −14.0 (−27.9) % | 24HC E t, mean (CV%), percentage change from baseline (day −1) ([1]; E t = E 12, 300 mg BID, day 1): −10.5 (−63.8) % | 24HC E t, mean (CV%), percentage change from baseline (day −1) ([1]; E t = E 24, 100 mg QD, day 1): −20.9 (−49.0) % | 24HC E t, mean (CV%), percentage change from baseline (day −1) ([1]; E t = E 24, 100 mg QD, day 14): −49.1 (−11.9) % | 24HC E t, mean (CV%), percentage change from baseline (day −1) ([1]; E t = E 24, 300 mg QD, day 1): −22.4 (−19.5) % | 24HC E t, mean (CV%), percentage change from baseline (day −1) ([1]; E t = E 24, 300 mg QD, day 14): −63.8 (−19.3) % | 24HC E t, mean (CV%), percentage change from baseline (day −1) ([1]; E t = E 24, 400 mg QD, day 1): −28.4 (−28.1) % | 24HC E t, mean (CV%), percentage change from baseline (day −1) ([1]; E t = E 24, 400 mg QD, day 14): −65.6 (−6.0) % | 24HC E t, mean (CV%), percentage change from baseline (day −1) ([1]; E t = E 24, 600 mg QD, day 1): −30.6 (−41.0) % | maximum decrease from baseline in 24HC AUEC24 [1, 3]: 62.66% | maximum decrease from baseline in 24HC E24 [1, 3]: 65.59% | Number of subjects (%) with SAEs ([2]; 100 mg QD, n = 6): 0 | Number of subjects (%) with TEAEs ([2]; 100 mg QD, n = 6): 0 | Number of subjects (%) with TEAEs: Leading to discontinuation ([2]; 100 mg QD, n = 6): 0 | Number of subjects (%) with TEAEs: Mild ([2]; 100 mg QD, n = 6): 0 | Number of subjects (%) with TEAEs: Moderate ([2]; 100 mg QD, n = 6): 0 | Number of subjects (%) with TEAEs: Not related ([2]; 100 mg QD, n = 6): 0 | Number of subjects (%) with TEAEs: Related ([2]; 100 mg QD, n = 6): 0 | Number of subjects (%) with TEAEs: Severe ([2]; 100 mg QD, n = 6): 0 | Number of subjects (%): Deaths ([2]; 100 mg QD, n = 6): 0 | Number of subjects (%) with SAEs ([2]; 300 mg BID, n = 6): 0 | Number of subjects (%) with TEAEs ([2]; 300 mg BID, n = 6): 5 (83.3) | Number of subjects (%) with TEAEs: Leading to discontinuation ([2]; 300 mg BID, n = 6): 1 (16.7) | Number of subjects (%) with TEAEs: Mild ([2]; 300 mg BID, n = 6): 5 (83.3) | Number of subjects (%) with TEAEs: Moderate ([2]; 300 mg BID, n = 6): 0 | Number of subjects (%) with TEAEs: Not related ([2]; 300 mg BID, n = 6): 0 | Number of subjects (%) with TEAEs: Related ([2]; 300 mg BID, n = 6): 5 (83.3) | Number of subjects (%) with TEAEs: Severe ([2]; 300 mg BID, n = 6): 0 | Number of subjects (%): Deaths ([2]; 300 mg BID, n = 6): 0 | Number of subjects (%) with SAEs ([2]; 300 mg QD, n = 6): 0 | Number of subjects (%) with TEAEs ([2]; 300 mg QD, n = 6): 1 (16.7) | Number of subjects (%) with TEAEs: Leading to discontinuation ([2]; 300 mg QD, n = 6): 0 | Number of subjects (%) with TEAEs: Mild ([2]; 300 mg QD, n = 6): 1 (16.7) | Number of subjects (%) with TEAEs: Moderate ([2]; 300 mg QD, n = 6): 0 | Number of subjects (%) with TEAEs: Not related ([2]; 300 mg QD, n = 6): 0 | Number of subjects (%) with TEAEs: Related ([2]; 300 mg QD, n = 6): 1 (16.7) | Number of subjects (%) with TEAEs: Severe ([2]; 300 mg QD, n = 6): 0 | Number of subjects (%): Deaths ([2]; 300 mg QD, n = 6): 0 | Number of subjects (%) with SAEs ([2]; 400 mg QD, n = 6): 0 | Number of subjects (%) with TEAEs ([2]; 400 mg QD, n = 6): 5 (83.3) | Number of subjects (%) with TEAEs: Leading to discontinuation ([2]; 400 mg QD, n = 6): 0 | Number of subjects (%) with TEAEs: Mild ([2]; 400 mg QD, n = 6): 4 (66.7) | Number of subjects (%) with TEAEs: Moderate ([2]; 400 mg QD, n = 6): 1 (16.7) | Number of subjects (%) with TEAEs: Not related ([2]; 400 mg QD, n = 6): 1 (16.7) | Number of subjects (%) with TEAEs: Related ([2]; 400 mg QD, n = 6): 4 (66.7) | Number of subjects (%) with TEAEs: Severe ([2]; 400 mg QD, n = 6): 0 | Number of subjects (%): Deaths ([2]; 400 mg QD, n = 6): 0 | Number of subjects (%) with SAEs ([2]; 600 mg QD, n = 6): 0 | Number of subjects (%) with TEAEs ([2]; 600 mg QD, n = 6): 3 (50.0) | Number of subjects (%) with TEAEs: Leading to discontinuation ([2]; 600 mg QD, n = 6): 1 (16.7) | Number of subjects (%) with TEAEs: Mild ([2]; 600 mg QD, n = 6): 2 (33.3) | Number of subjects (%) with TEAEs: Moderate ([2]; 600 mg QD, n = 6): 0 | Number of subjects (%) with TEAEs: Not related ([2]; 600 mg QD, n = 6): 0 | Number of subjects (%) with TEAEs: Related ([2]; 600 mg QD, n = 6): 3 (50.0) | Number of subjects (%) with TEAEs: Severe ([2]; 600 mg QD, n = 6): 1 (16.7) | Number of subjects (%): Deaths ([2]; 600 mg QD, n = 6): 0 | tolerability [2]: generally well tolerated | tolerability ([2]; listed as soticlestat): well tolerated in most healthy subjects up to 400 mg daily | Number of subjects (%) with SAEs ([2]; Soticlestat total, n = 30): 0 | Number of subjects (%) with TEAEs ([2]; Soticlestat total, n = 30): 14 (46.7) | Number of subjects (%) with TEAEs: Leading to discontinuation ([2]; Soticlestat total, n = 30): 2 (6.7)
